Assay results taken from ChEMBL document CHEMBL1124278, “Heterocyclic quinones with potential antitumor activity. 2. Synthesis and antitumor activity of some benzimidazole-4,7-dione derivatives” (1988).

Columns and labels:
[1] = tested on: P338; assay: Antitumor activity against P338 leukemia cells measured as T/C(average survival time of treated mice/control mice*100)at 25 mg/kg, ip optimal dose on day 1 in mice; format: functional; conditions: Mus musculus, 24 h, route intraperitoneal
How it was run: (§1)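 Groups of five CD2F1 mice were inoculated ip with 10⁶ P388 lymphocytic leukemia cells on day 0. Drug was given as a single ip injection on day 1, following NCI protocols. %T/C = (average survival time of treated mice / control mice) × 100, taken at the optimal dose; the toxic dose level was also recorded.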

[2] = tested on: P338; assay: Antitumor activity against P338 leukemia cells measured as toxic level at 25 mg/kg, ip optimal dose on day 1 in mice; format: functional, Mus musculus; conditions: route intraperitoneal
How it was run: (§2)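 Groups of five mice were inoculated ip with 10⁶ P388 (P338) lymphocytic leukemia cells on day 0. The drug was given as a single ip injection on day 1, following NCI protocols. Optimal dose, maximum % T/C and toxic level are in mg/kg. % T/C = (average survival time of treated mice / control mice) × 100.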

[3] = tested on: P338; assay: Antitumor activity against P338 leukemia cells measured as T/C(average survival time of treated mice/control mice*100)at 6.25 mg/kg, ip optimal dose on days 1-5 in mice; format: functional; conditions: Mus musculus, route intraperitoneal
How it was run: (§3)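 Five CD2F1 mice per group received 10⁶ P388 lymphocytic leukemia cells ip on day 0. Drug was given ip daily on days 1–5, following NCI protocols. %T/C is mean survival time of treated over control mice × 100, taken at the optimal dose; the toxic dose level was also recorded.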

[4] = tested on: P338; assay: Antitumor activity against P338 leukemia cells measured as toxic level at 6.25 mg/kg, ip optimal dose on days 1-5 in mice; format: functional, Mus musculus; conditions: route intraperitoneal
How it was run: (§4)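 Groups of five mice were inoculated ip with 10⁶ P388 (P338) lymphocytic leukemia cells on day 0. Drug was injected ip daily on days 1–5, following NCI protocols. Optimal dose, maximum % T/C and toxic level are in mg/kg. % T/C = (average survival time of treated mice / control mice) × 100.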

[5] = tested on: P338; assay: Antitumor activity against P338 leukemia cells measured as toxic level at 6.25 mg/kg, ip optimal dose on day 1 in mice; format: functional, Mus musculus; conditions: route intraperitoneal; how it was run: as §2
[6] = tested on: P338; assay: Antitumor activity against P338 leukemia cells measured as T/C(average survival time of treated mice/control mice*100)at 6.25 mg/kg, ip optimal dose on day 1 in mice; format: functional; conditions: Mus musculus, 24 h, route intraperitoneal; how it was run: as §1
[7] = tested on: P338; assay: Antitumor activity against P338 leukemia cells measured as toxic level at 3.12 mg/kg, ip optimal dose on days 1-5 in mice; format: functional, Mus musculus; conditions: route intraperitoneal; how it was run: as §4
[8] = tested on: P338; assay: Antitumor activity against P338 leukemia cells measured as T/C(average survival time of treated mice/control mice*100)at 3.12 mg/kg, ip optimal dose on days 1-5 in mice; format: functional; conditions: Mus musculus, route intraperitoneal; how it was run: as §3
[9] = tested on: P338; assay: Antitumor activity against P338 leukemia cells measured as T/C(average survival time of treated mice/control mice*100)at 1.56 mg/kg, ip optimal dose on days 1-5 in mice; format: functional; conditions: Mus musculus, route intraperitoneal; how it was run: as §3
[10] = tested on: P338; assay: Antitumor activity against P338 leukemia cells measured as toxic level at 1.56 mg/kg, ip optimal dose on days 1-5 in mice; format: functional, Mus musculus; conditions: route intraperitoneal; how it was run: as §4
[11] = tested on: P338; assay: Antitumor activity against P338 leukemia cells measured as toxic level at 0.4 mg/kg, ip optimal dose on days 1-5 in mice; format: functional, Mus musculus; conditions: route intraperitoneal; how it was run: as §4
[12] = tested on: P338; assay: Antitumor activity against P338 leukemia cells measured as T/C(average survival time of treated mice/control mice*100)at 0.4 mg/kg, ip optimal dose on days 1-5 in mice; format: functional; conditions: Mus musculus, route intraperitoneal; how it was run: as §3
[13] = tested on: P338; assay: Antitumor activity against P338 leukemia cells measured as toxic level at 0.4 mg/kg, ip optimal dose on day 1 in mice; format: functional, Mus musculus; conditions: route intraperitoneal; how it was run: as §2
[14] = tested on: P338; assay: Antitumor activity against P338 leukemia cells measured as T/C(average survival time of treated mice/control mice*100)at 0.4 mg/kg, ip optimal dose on day 1 in mice; format: functional; conditions: Mus musculus, 24 h, route intraperitoneal; how it was run: as §1
[15] = tested on: P338; assay: Antitumor activity against P338 leukemia cells measured as toxic level at 3.12 mg/kg, ip optimal dose on day 1 in mice; format: functional, Mus musculus; conditions: route intraperitoneal; how it was run: as §2
[16] = tested on: P338; assay: Antitumor activity against P338 leukemia cells measured as T/C at 3.12 mg/kg, ip optimal dose on day 1 in mice; format: functional; conditions: Mus musculus, 24 h, route intraperitoneal; how it was run: as §1
[17] = tested on: P338; assay: Antitumor activity against P338 leukemia cells measured as toxic level at 12.5 mg/kg, ip optimal dose on days 1-5 in mice; format: functional, Mus musculus; conditions: route intraperitoneal; how it was run: as §4
[18] = tested on: P338; assay: Antitumor activity against P338 leukemia cells measured as T/C(average survival time of treated mice/control mice*100)at 12.5 mg/kg, ip optimal dose on days 1-5 in mice; format: functional; conditions: Mus musculus, route intraperitoneal; how it was run: as §3
[19] = tested on: P338; assay: Antitumor activity against P338 leukemia cells measured as T/C(average survival time of treated mice/control mice*100)at 25 mg/kg, ip optimal dose on days 1-5 in mice; format: functional; conditions: Mus musculus, route intraperitoneal; how it was run: as §3
[20] = tested on: P338; assay: Antitumor activity against P338 leukemia cells measured as toxic level at 25 mg/kg, ip optimal dose on days 1-5 in mice; format: functional, Mus musculus; conditions: route intraperitoneal; how it was run: as §4

Structure (SMILES): CC1=C(C)C(=O)c2c(ncn2C)C1=O
- survival at 25 mg/kg [1]: 95%
- Toxic level [2]: 100 mg/kg

Structure (SMILES): O=C1C(Br)=C(N2CC2)C(=O)c2[nH]cnc21
- survival at 6.25 mg/kg [3]: 156%
- Toxic level [4]: 12.5 mg/kg

Structure (SMILES): CCn1cnc2c1C(=O)C(C)=C(C)C2=O
- survival at 25 mg/kg [1]: 100%
- Toxic level [2]: 100 mg/kg

Structure (SMILES): O=C1C(Cl)=CC(=O)c2[nH]cnc21
- Toxic level [5]: 12.5 mg/kg
- survival at 6.25 mg/kg [6]: 117%

Structure (SMILES): Cc1nc2c([nH]1)C(=O)C=CC2=O
- Toxic level [7]: 6.25 mg/kg
- survival at 3.12 mg/kg [8]: 100%

Structure (SMILES): O=C1C(Br)=C(Br)C(=O)c2[nH]cnc21
- survival at 1.56 mg/kg [9]: 130%
- Toxic level [10]: 12.5 mg/kg

Structure (SMILES): O=C(Nc1ccccc1)OCc1nc2c([nH]1)C(=O)C=CC2=O
- survival at 6.25 mg/kg [3]: 146%
- Toxic level [4]: 25 mg/kg

Structure (SMILES): Cn1cnc2c1C(=O)C=CC2=O
- Toxic level [11]: 6.25 mg/kg
- survival at 0.4 mg/kg [12]: 95%
- Toxic level [13]: 3.12 mg/kg
- survival at 0.4 mg/kg [14]: 76%

Structure (SMILES): O=C1C=C(NCc2ccccc2)C(=O)c2[nH]cnc21
- Toxic level [7]: 150 mg/kg
- survival at 3.12 mg/kg [8]: 105%
- survival at 25 mg/kg [1]: 90%
- Toxic level [2]: 100 mg/kg

Structure (SMILES): NC1=C(Br)C(=O)c2[nH]cnc2C1=O
- survival at 6.25 mg/kg [3]: 154%
- Toxic level [4]: 25 mg/kg

Structure (SMILES): O=C1C=CC(=O)c2[nH]c(CO)nc21
- Toxic level [15]: 12.5 mg/kg
- survival at 6.25 mg/kg [3]: 110%
- survival at 3.12 mg/kg [16]: 105%
- Toxic level [4]: 12.5 mg/kg

Structure (SMILES): CC1CN1C1=C(Br)C(=O)c2[nH]cnc2C1=O (stereo not given)
- survival at 6.25 mg/kg [3]: 136%
- Toxic level [4]: 12.5 mg/kg

Structure (SMILES): O=C1C=CC(=O)c2[nH]cnc21
- Toxic level [5]: 12.5 mg/kg
- survival at 6.25 mg/kg [3]: 110%
- survival at 6.25 mg/kg [6]: 105%
- Toxic level [4]: 25 mg/kg

Structure (SMILES): CC1=C(C)C(=O)c2[nH]c(C)nc2C1=O
- Toxic level [17]: 100 mg/kg
- survival at 12.5 mg/kg [18]: 110%

Structure (SMILES): O=C1C(CCl)=CC(=O)c2[nH]cnc21
- Toxic level [7]: 12.5 mg/kg
- survival at 3.12 mg/kg [8]: 95%

Structure (SMILES): CC1=C(C)C(=O)c2[nH]cnc2C1=O
- survival at 25 mg/kg [19]: 130%
- Toxic level [20]: 200 mg/kg
